# T cell HTS: modulators of CD8 T cell-vesicle binding, primary screen, mouse 2C CD8+ T cells, flow cytometry | 2C CD8+ T cell-vesicle binding; active compounds read low | response (vesicle binding), % at 7 µM | 330,000 tested, 0.068% active | AID 2052, 2009;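 active = response, share of CD8 T cells binding vesicles, and their 90th percentile fluorescence all below set limits, cut at about 80% in these data, passing the limit was not always enough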;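 note: values below 100% mean blocked vesicle binding to the CD8+ T cells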
#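 Assay system – 2C mouse CD8+ T cells · Also added – QL9-loaded Drosophila micro-vesicles · Timing – Cell–vesicle co-incubation 1.5 h at 37 °C, staining 20 min on ice · Signal – flow cytometry of vesicle-bound cells · Measure – percent CD8+ FL2 mean versus row control · Controls – Peptide-free naked vesicles (low) and QL9 vesicles with 0.7% DMSO vehicle (high)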
# NR3A LBD binder: binders of NR3A ligand-binding domain, primary screen, biophysical, differential scanning fluorimetry, uHTS. AID 1259313, 2017. 340,000 tested, 2.5% active. NR3A LBD differential scanning fluorimetry, Tm shift; 0% = protein alone, 100% = glycine-bound protein. Tm shift relative to glycine control, % at 25 µM. Glutamate receptor ionotropic, NMDA 3A (GRIN3A) ligand-binding domain;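 active = melting temperature shift of at least 10% of the positive control shift, at one fixed dose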
# JMJD2C inh: inhibitors of GASC-1 histone demethylase, primary screen, biochemical, fluorescence, DELFIA europium; AID 2099, 2009; Lysine-specific demethylase 4C (Homo sapiens), Q9H3R0; GST-JMJD2C(1-420) H3K9me3 demethylation; 330,000 tested, 0.069% active; inhibition, % at 2.35 µM;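 active = more than half of a compound's replicate wells show inhibition beyond 50%, single wells judged on their own value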;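 note: signal counts dimethyl H3K9 product captured on neutravidin plate; 0% = median of DMSO wells and 100% = 0.3 times that DMSO median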
# Target sequence (Q9H3R0 1-420 limits assumed): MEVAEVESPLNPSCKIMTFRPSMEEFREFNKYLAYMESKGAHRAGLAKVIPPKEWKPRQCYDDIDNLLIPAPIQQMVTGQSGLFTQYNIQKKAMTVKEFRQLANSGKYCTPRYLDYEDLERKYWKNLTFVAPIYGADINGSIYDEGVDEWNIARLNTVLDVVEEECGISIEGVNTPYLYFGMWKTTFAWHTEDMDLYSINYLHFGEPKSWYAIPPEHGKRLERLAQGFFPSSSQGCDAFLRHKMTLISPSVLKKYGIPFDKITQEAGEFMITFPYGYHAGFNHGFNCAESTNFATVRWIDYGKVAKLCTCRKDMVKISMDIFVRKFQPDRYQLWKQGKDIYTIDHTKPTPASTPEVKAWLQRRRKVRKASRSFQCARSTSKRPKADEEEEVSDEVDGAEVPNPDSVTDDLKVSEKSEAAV
# Rtt109 HAT inh: inhibitors of C. albicans Rtt109/Vps75 HAT, primary screen, biochemical, ThioGlo CoA-SH fluorescence, plate reader. Histone acetyltransferase RTT109 (Candida albicans (strain SC5314 / ATCC MYA-2876)), …. purified Rtt109/Vps75, 4 h. inhibition, % at 34.9 µM. 330,000 tested, 0.16% active;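 active = inhibition of at least 50% in every replicate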
# * marks the source's active call; other numbers are inactive results; i = inactive; x = not tested or not shown. Sampled rows, rich in hits. Any-hit rate of the full collection: about 2.8%.
SMILES,T cell HTS,NR3A LBD binder,JMJD2C inh,Rtt109 HAT inh
C/C(N)=C(/C#N)C(=O)CSc1nn(-c2ccc(Cl)cc2)c(=S)s1,272,13*,-15,11
Cc1cccc(N2C(S)=C(C#N)C(=O)NC23CCCCC3)c1,225,16*,6,3
Cc1noc(C)c1C(=O)OCC(=O)NC1CC1,395,16*,4,-7
CC(=O)Oc1cc(O)c2c(=O)c(OC(C)=O)c(-c3ccc(OC(C)=O)c(OC(C)=O)c3)oc2c1,65*,5,14,32
COc1ccc(NC(=O)CSCc2cc(=O)n3nc(C4CC4)sc3n2)cc1,136,-2,-3,4
O=C(N/N=C\c1ccc(F)cc1)c1ccc(F)cc1,447,1,4,-14
COc1cc(/C=C2\SC(=S)N(Nc3ncc(C(F)(F)F)cc3Cl)C2=O)ccc1O,584,14*,-31,20
N#Cc1c(N)n(-c2ccccc2)c(=O)c2cc([N+](=O)[O-])ccc12,328,25*,2,1
COC(=O)c1ccc2nc(Nc3nc4ccc(F)cc4s3)sc2c1,429,12*,0,-10
COc1cc(-c2nnc(NC(=O)CS(=O)(=O)c3ccc(C)cc3)o2)cc(OC)c1OC,321,0,-6,3
CCC1CCc2sc(C(=O)NC3CCN(Cc4ccccc4)CC3)cc2C1 (stereo not given),211,2,0,2
O=C(NCCCN1CCCC1=O)c1ccc(OC(F)(F)F)cc1,343,-2,9,61*
O=C(COC(=O)c1ccccc1Cc1ccccc1)Nc1ccc(SC(F)F)cc1,0,19*,1,-1
Cc1ncc(CO)c(/C=N/Nc2cccc(Cl)n2)c1O,278,15*,1,1
Cc1cc2c(cc1C)CSC(c1ccccc1OC(=O)C(C)(C)C)SC2,290,2,-1,2
CC(=O)Nc1ccc(N(CC(O)Cn2c3ccccc3c3ccccc32)S(=O)(=O)c2ccc(C)cc2)cc1 (stereo not given),218,22*,27,12
Cc1c(C(=O)Nc2nc3ccccc3[nH]2)cccc1[N+](=O)[O-],314,-4,-1,4
COc1ccc(NC(=O)COC(=O)CCCOc2ccc(Cl)cc2Cl)cc1,199,27*,12,1
CCCN(CCC)Cc1c(C(=O)N/N=C/c2ccco2)nnn1-c1nonc1N,74,-2,7,1
CCOc1ccc(Br)cc1C(=O)N/N=C/c1ccccn1,184,1,-9,-6
COC(=O)/C(=C/c1c[nH]c2ccccc12)[N+](=O)[O-],389,16*,1,-30
COc1ccc(Br)cc1/C=N/NC(=O)c1cc(Br)ccc1O,362,x,6,x
CC(C)=CCCC1(C)C=Cc2c(c(C)cc3c2[nH]c2cc(O)ccc23)O1 (stereo not given),70,19*,-11,-2
COc1ccccc1-n1c(SCC(=O)c2ccc(O)cc2O)nc2cc([N+](=O)[O-])ccc21,248,30*,-1,5
CCC(=O)Nc1ccc(Cl)c(NC(=S)NC(=O)c2ccco2)c1,417,-8,6,5
SMILES,T cell HTS,NR3A LBD binder,JMJD2C inh,Rtt109 HAT inh
CC1(O)CC2CC1C(C(=O)O)C2C(=O)O (stereo not given),x,-1,x,-1
CCOC(CNCc1cc(C)c2[nH]c3ccccc3c2c1C)OCC,x,0,x,10
CCOC(=O)c1ccc(NC(=O)c2nc[nH]c2C(=O)NCCNC(=O)c2[nH]cnc2C(=O)Nc2ccc(C(=O)OCC)cc2)cc1,184,15*,1,2
COc1ccc(S(=O)(=O)NNC(=O)C23CC4CC(CC(C4)C2)C3)cc1,296,1,16,1
CCCCCCCCCCCC1=C(O)C(=O)C=C(O)C1=O,587,-14,-9,1
O=C(COC(=O)C1(c2ccc(F)cc2)CCCC1)NCc1ccc2c(c1)OCO2,174,16*,11,-8
CC(=O)Nc1ccc2nc(-c3ccncc3)[nH]c2c1,622,-9,-10,2
COc1ccc(/C=C/C(=O)OCC(=O)NCCCc2ccccc2)cc1OC,174,-2,0,9
Cc1cccc(N2CCN(C(=O)Cn3sc4nc(C)cc(C)c4c3=O)CC2C)c1 (stereo not given),250,1,8,159*
CC(=O)Nc1ccc(C(=O)COC(=O)c2cc(C)oc2C)c(F)c1,362,-4,1,-6
CC(=O)Oc1cccc(C(=O)Nc2ccc(NC(=O)c3cccs3)cc2)c1,0,9,-24,-1
COC(=O)c1cc(S(=O)(=O)Nc2nn(C)c3ccccc23)oc1C,225,11*,0,-18
COc1ccccc1Nc1ccc(Nc2ccccc2OC)nn1,220,12*,2,-8
CCOc1ccc2c(c1)C(NC(C)=O)C(=O)N2CCN1CCOCC1 (stereo not given),152,-3,-3,-8
CC(OC(=O)c1cccc(-n2cnnn2)c1)C(=O)Nc1ccc(F)c(F)c1F (stereo not given),x,1,x,1
O=C1CCCc2c1[nH]c1ccccc21,288,-3,7,-5
CCNC(=O)NC(=O)CSc1ccc(S(=O)(=O)N2CCOCC2)cn1,216,3,-1,-2
COc1ccc2[nH]cc(CCNC(=O)c3ccc([N+](=O)[O-])cc3)c2c1,360,12*,9,-13
CSc1nc(N)c2c(n1)N(C)C=NS2(=O)=O,x,2,x,-10
O=C(O)COc1ccccc1/C=N/Nc1ccc(S(=O)(=O)Nc2ccc(Cl)cc2)cc1[N+](=O)[O-],340,10*,-5,2
Cn1c(SSc2ccc(-c3cccnc3)n2C)ccc1-c1cccnc1,x,0,x,1
NC(=O)c1ccccc1NS(=O)(=O)c1cccs1,134,1,-7,6
CN(C)S(=O)(=O)N1CCC(Oc2ccc(C(=O)NCCc3cscn3)cc2)CC1,389,13*,0,-5
Cc1ccc(S(=O)(=O)Nc2cc(=O)[nH]c(SCc3ccccc3Cl)n2)cc1,248,-8,3,-4

# Compound activity (PubChem BioAssay)
